Experimental findings from ChEMBL document CHEMBL3352816, “Synthesis and antiproliferative activity of imidazo[2,1-b][1,3,4]thiadiazole derivatives” (Bioorg Med Chem Lett, 2014) are described below.

The test system of assay [1] is REH. The assay is described as follows: Induction of apoptosis in human REH cells assessed as early apoptotic cells at 1 uM after 48 hrs using annexin-v-FITC/propidium iodide by FACS analysis (reference value: 6.05 %). Type of assay: functional.
Assay [2] has as its system REH. The assay is described as follows: Induction of apoptosis in human REH cells assessed as viable cells at 1 uM after 48 hrs using annexin-v-FITC/propidium iodide by FACS analysis (reference value: 88.41 %). Type of assay: functional. Conditions: read-out: Activity. Background: In flow cytometry, cells or beads pass a laser one at a time.
Assay [3] relates to REH. The assay is described as follows: Induction of apoptosis in human REH cells assessed as change in caspase 9 expression at 1 uM after 48 hrs by Western blot analysis. Type of assay: functional, cell-based. Put shortly:
(§1)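 Reh cell lysates were prepared after 48 h treatment at 500 nM and 1 µM, with DMSO-treated cells as control. Western blotting used primary antibodies against KU70, PARP1, caspase 3, BID, caspase 9, FAS and caspase 8, with tubulin also probed.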
(A western blot detects proteins with antibodies after separation by electrophoresis.)

The next assay concerns K562. The assay is described as follows: Cytotoxicity against human K562 cells assessed as reduction in cell viability at 0.1 to 10 uM by trypan blue exclusion assay. Conditions: TDE = time-dependent effect. Type of assay: functional, cell-based. The gist of the method:
(§2)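 Reh, K562 and Nalm6 leukemic cells were treated with 10, 50, 100 and 250 µM or with 0.1, 0.5, 1, 5 and 10 µM (compounds dissolved in DMSO). Viability was scored by trypan blue after 24, 48 and 72 h. DMSO-treated cells served as vehicle control.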

Assay [4] is described as follows: Cell cycle arrest in human NALM6 cells assessed as reduction of cells in G1 phase after 48 hrs using propidium iodide by FACS analysis. Type of assay: functional, cell-based. The following applies: NALM-6. The gist of the method:
(§3)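 Reh and Nalm6 cells exposed 48 h to 0.1, 0.5, 1 and 5 µM, harvested, stained with propidium iodide and analysed by flow cytometry. Gated fractions were sub G1, G1, S and G2. DMSO-treated cells served as vehicle control. Three independent experiments for Reh and two for Nalm6.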

In assay [5] the test system is REH. The assay is described as follows: Cell cycle arrest in human REH cells assessed as reduction of cells in G2/M phase after 48 hrs using propidium iodide by FACS analysis. Type of assay: functional, cell-based. The gist of the method: as §3
Assay [6] concerns REH. The assay is described as follows: Induction of apoptosis in human REH cells assessed as reduction of KU70 protein expression at 1 uM after 48 hrs by Western blot analysis. Type of assay: functional, cell-based. The gist of the method:
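Reh cells exposed 48 h to 500 nM or 1 µM, with DMSO-treated cells as control; cell lysates probed by western blot with specific primary antibodies against KU70, PARP1, caspases 3, 8 and 9, BID and FAS; tubulin shown as loading reference.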

A short description of assay [7]: Cell cycle arrest in human NALM6 cells assessed as reduction of cells in S phase after 48 hrs using propidium iodide by FACS analysis. Type of assay: functional, cell-based. The following applies: NALM-6. Put shortly: as §3
Assay [8] is described as follows: Growth inhibition of human CNS cancer cells. Type of assay: functional. Conditions: Cancer cell lines.
The test system of assay [9] is REH. The assay is described as follows: Cytotoxicity against human REH cells assessed as reduction in cell viability after 24 to 72 hrs by trypan blue exclusion assay. Type of assay: functional, cell-based. Put shortly: as §2
Assay [10] deals with REH. The assay is described as follows: Induction of apoptosis in human REH cells assessed as caspase 3 cleavage after 48 hrs by Western blot analysis. Type of assay: functional, cell-based. Put shortly: as §1
The test system of assay [11] is REH. The assay is described as follows: Induction of apoptosis in human REH cells assessed as dead cells at 1 uM after 48 hrs using annexin-v-FITC/propidium iodide by FACS analysis (reference value: 0.03 %).
Assay [12] concerns REH. The assay is described as follows: Induction of apoptosis in human REH cells assessed as reduction of BID at 1 uM after 48 hrs by Western blot analysis. Type of assay: functional, cell-based. Put shortly:
as §1

Activity calls are given as the source filed them. The rule behind the calls is not given here.

By GI50 is commonly meant the concentration giving 50% growth inhibition. Higher therefore signals less potent growth inhibition. In general, LC50 refers to the concentration that kills 50% of the test population. A low value points to greater toxicity. As usually defined, the TGI is the concentration at which net growth stops. A low value points to greater sensitivity of the cells. Consider `O=Cc1c(-c2ccc(Br)cc2)nc2sc(Cc3ccccc3)nn12`, for which the Activity in the assay on REH [1] is 43.03%; in the assay on K562, “tde”; in assay [4], “Dose-dependent effect”; in the assay with REH [5], “Dose-dependent effect”; in assay [7], “Dose-dependent effect”; in the assay on REH [9] it was “Dose-dependent effect”. The values for the Activity result with REH [10] and in the assay with REH [11] were “Dose-dependent effect” and 0.42%, respectively. The viability at 1 µM in the assay with REH [2] came to 5.23%. Also, the result in the assay with REH [3] was inactive. The result in the assay on REH [6] and in the assay on REH [12] was Active. The compound also came in with a 50% growth inhibitory concentration (GI50) in assay [8] of 2.2 µM. Also, in assay [8], the LC50 was 64.6 µM. For the same compound, the TGI in [8] was 7.4 µM.
